# Assay outcomes as filed in PubChem.
# A selection: hits, their analogues and other compounds. The true share with any hit is near 5.4%.
# aSyn UTR inh: 5' untranslated region of α-synuclein, MLPCN primary screen. alpha-synuclein 5'UTR reporter, inhibitor activity. inhibition, % (tested at 7.5 µM). actives 0.82% (n = 300,000). AID 1813; in the data active = inhibition above about 60%;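 note: H4 neuroglioblastoma cells stably carrying SNCA 5'UTR luciferase fusion; 0% = DMSO wells and 100% = positive control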
# T cruzi repl: blocks replication of Trypanosoma cruzi | inhibition, % (test concentration not listed) | actives 1.4% (n = 300,000) | T. cruzi beta-gal in NIH3T3, luminescence, 90 h;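 active = mean inhibition across valid replicates above about 55%, limit read from the data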;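 note: signal also drops with host cell toxicity which is not excluded here; 0% = plate median of DMSO wells and 100% = zero luminescence signal; higher percent means less beta-gal luminescence so fewer parasites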
#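 Assay system: NIH/3T3 host cells with β-galactosidase reporter T. cruzi; input: 5,000 host fibroblasts per well; compound: single 50 nL compound addition per well in DMSO; timing: ≥90 h infection period, 3 h prior cell attachment; measured by: GalScreen β-gal luminescence, detergent lysis, 60 min; evaluation: percent inhibition of parasite-derived β-gal signal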
# SKKanGAS inh: inhibitors of SKKanGAS S. pyogenes growth in kanamycin (SK-promoter or general growth effect); AID 1662; actives 1.3% (n = 300,000); inhibition, % at 7.5 µM; BacTiter-Glo, 6 h;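 active = mean replicate score, as percent of positive control median, at least 50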;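 note: strain carries kanamycin resistance gene driven by streptokinase promoter and grows in 40 µg/ml kanamycin; loss of luminescence reflects streptokinase promoter inhibition or plain growth inhibition; 0% = median of DMSO wells and 100% = positive control at its reference dose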
# CSC inhib: cancer stem cell inhibition; cancer stem cell-like cells viability, luminescence; inhibition, % at 7.5 µM; AID 2717; actives 1.1% (n = 300,000); in the data active = inhibition above about 75%; tested in HMLE shEcad cells
# Mdm2-MdmX inh: disrupts the human Mdm2-MdmX interaction; SaOS-2 split-luciferase Mdm2/MdmX complementation, luminescence; inhibition, % at 8 µM; actives 3% (n = 330,000); AID 485346;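 active = inhibition of at least 50% at 8 µM in the primary screen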
# Target sequence (O15151 whole entry, looked up): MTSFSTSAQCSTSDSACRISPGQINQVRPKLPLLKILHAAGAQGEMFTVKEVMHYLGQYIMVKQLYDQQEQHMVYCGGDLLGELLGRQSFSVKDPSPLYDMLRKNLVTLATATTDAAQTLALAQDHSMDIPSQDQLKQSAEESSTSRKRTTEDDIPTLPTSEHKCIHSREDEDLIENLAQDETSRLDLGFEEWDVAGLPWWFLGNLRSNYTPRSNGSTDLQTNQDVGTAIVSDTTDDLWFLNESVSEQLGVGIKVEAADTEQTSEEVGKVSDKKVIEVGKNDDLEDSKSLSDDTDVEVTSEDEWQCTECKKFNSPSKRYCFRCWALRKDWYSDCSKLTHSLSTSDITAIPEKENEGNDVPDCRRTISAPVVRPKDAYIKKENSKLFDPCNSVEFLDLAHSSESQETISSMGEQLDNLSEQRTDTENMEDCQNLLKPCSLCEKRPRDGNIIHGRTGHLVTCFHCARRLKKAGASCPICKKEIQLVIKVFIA
# Target sequence (Q00987 whole entry, looked up): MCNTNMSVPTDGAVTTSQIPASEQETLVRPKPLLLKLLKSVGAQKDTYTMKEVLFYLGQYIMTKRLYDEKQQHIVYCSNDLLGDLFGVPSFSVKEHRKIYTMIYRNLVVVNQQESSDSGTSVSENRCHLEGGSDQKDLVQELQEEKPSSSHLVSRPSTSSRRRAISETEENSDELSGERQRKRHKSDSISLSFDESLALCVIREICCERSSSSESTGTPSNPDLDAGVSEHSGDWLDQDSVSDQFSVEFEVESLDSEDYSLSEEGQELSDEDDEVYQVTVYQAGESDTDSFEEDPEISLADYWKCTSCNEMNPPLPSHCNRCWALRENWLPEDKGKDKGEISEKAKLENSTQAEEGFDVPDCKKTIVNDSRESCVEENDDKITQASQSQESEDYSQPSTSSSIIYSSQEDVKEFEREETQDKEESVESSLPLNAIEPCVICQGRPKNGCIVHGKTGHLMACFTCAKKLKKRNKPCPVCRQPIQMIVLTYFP
# Mdm2 MdmX conf: confirmation of human Mdm2/MdmX interaction inhibitors. shares compounds with Mdm2-MdmX inh. Mdm2-MdmX binding, luminescent assay. inhibition, % at 8 µM. actives 55% (n = 10,000); in the data active = inhibition above about 40%
# FLuc counter: counter-screen for Mdm2/MdmX inhibitors: full-length luciferase; AID 504607; actives 77% (n = 6,200); shares compounds with Mdm2-MdmX inh; SaOS-2 full-length luciferase counterscreen, luminescence; inhibition, % at 8 µM;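 active = mean inhibition at 8 µM reaching about 37%, which flags the compound as non-specific, limit read from the data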;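 note: p53-null SaOS-2 cells with luciferase driven by a doxycycline-inducible promoter; compound on cells about two nights before reading with doxycycline added after day one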
# Active calls of the source: *; ? = inconclusive; · = not tested or not shown.
SMILES,aSyn UTR inh,T cruzi repl,SKKanGAS inh,CSC inhib,Mdm2-MdmX inh,Mdm2 MdmX conf,FLuc counter
Cc1ccc(C(=O)COC(=O)C2CC3CCCC(C2)C3=O)cc1[N+](=O)[O-] (stereo not given),6.8,-11.6,-4.7,-11.8,6.3,·,·
COc1ccc(CNC(=O)C[C@H]2C[C@H](C(=O)N3CCCCC3)[C@@]3(CCc4ccccc4)c4[nH]c5ccc(Cl)cc5c4CCN3C2=O)cc1OC,·,·,·,·,55.1*,1.4,·
CN(CC(=O)Nc1ccc(Cl)cc1)C(=O)CCc1nc2sc3c(c2c(=O)[nH]1)CCCC3,2.9,12.5,14.1,1.1,86.0*,50.5*,95.8*
COc1ccc(/C(N)=N/OC(=O)N2CCOCC2)cc1,-6.3,51.5,-10.6,10.4,61.8*,25.9,·
CCN1CCN(c2ccc(S(=O)(=O)N3CCOCC3)cc2NC(=O)c2sccc2C)CC1,-1.8,52.2,-0.5,0.9,-0.1,·,·
CC1CCN(c2nc(CN3CCCCC3)nc3scc(-c4ccccc4)c23)CC1,-9.1,48.6,?,63.9,56.8*,20.1,·
COc1ccc([C@]2(C(C)C)ON(c3ccccc3C(F)(F)F)C2=O)cc1,·,·,·,-1.9,82.0*,41.1*,51.4*
Cc1ccc(/C=C2/SC(=S)N(CCCC(=O)Nc3ccc(O)cc3)C2=O)cc1,86.3*,34.3,2.6,·,91.9*,94.2*,53.8*
CC1CN(S(=O)(=O)c2ccc(C(=O)N(C)C3CCCCC3)cc2)CC(C)O1 (stereo not given),·,·,·,-11.3,5.5,·,·
COc1ccc(-c2cc3nc(C)n(N)c(=O)c3s2)cc1,115.5*,-4.3,88.4*,97.1*,88.7*,88.2*,55.9*
Nc1c2c(nc3ccccc13)CCCC2,-15.6,-4.5,-0.1,-2.9,2.6,·,·
O=C(CN1CCCCC1)Nc1cc(Cl)ccc1Oc1ccccc1,47.7,-4.0,14.8,71.8,6.2,·,·
CN(C)S(=O)(=O)c1ccc(Cl)c(NC(=O)COC(=O)/C=C/c2ccc3ccccc3n2)c1,·,·,·,-4.1,-19.8,·,·
CCCS(=O)(=O)c1c(S(=O)(=O)CCC)c2c(C)cccn2c1C(N)=O,2.5,-13.1,-3.4,-12.5,-7.9,·,·
CN1/C(=C/C(=O)c2nc(S(C)(=O)=O)ncc2Cl)C(C)(C)c2ccccc21,?,39.8,-32.4,111.1*,100.3*,100.1*,51.8*
CCc1ccccc1OCC(=O)Nc1cc(S(=O)(=O)N2CCOCC2)ccc1N1CCCCC1,·,·,·,·,51.8*,41.0*,82.6*
COc1ccc(CCNc2c(C)c(C)nc3ncnn23)cc1,-14.5,-84.2,5.8,·,50.4*,46.0*,69.2*
COc1ccc(/C=C/C(=O)OCC(=O)NCC2CCCO2)cc1 (stereo not given),8.2,-21.2,0.8,-16.1,12.5,·,·
O=c1cc2c(nn1Cc1ccc(F)cc1)-c1ccccc1CC2,-2.8,5.8,9.4,-7.7,32.5,·,·
COC(=O)Nc1nc(-c2ccccc2)c(C(=O)c2ccc(Cl)cc2)s1,94.4*,·,27.2,56.8,60.8*,54.5*,87.8*
CNC(=S)N(CCc1cccc(C)c1)Cc1cc2cc(OC)c(OC)cc2[nH]c1=O,-2.6,14.6,1.9,18.2,-3.5,·,·
CCC(=O)Nc1cc2nn(-c3ccc(OC)cc3)nc2cc1C,35.0,-3.8,0.4,·,-24.2,·,·
COc1ccc(-n2nc(C(=O)c3cccs3)cc(-c3nc4ccccc4[nH]3)c2=N)cc1,-31.6,72.7*,58.4*,48.6,97.5*,48.6*,30.8
COC(=O)c1ccsc1NC(=O)c1ccccc1,-31.3,-9.2,-2.2,-7.9,20.6,·,·
COc1ccc(NC(=O)c2c(-c3ccccc3)noc2C)c(OC)c1,-12.1,-7.1,-5.1,18.2,15.7,·,·
O=C(c1nnsc1S(=O)c1ccc(Cl)cc1)N1CCOCC1 (stereo not given),-50.0,62.5*,36.0,·,99.2*,94.2*,53.4*
COc1ccc([N+](=O)[O-])cc1NCc1ccccc1,41.5,-4.6,9.4,7.1,70.4*,39.0,98.2*
Cc1ccc(C(=O)Sc2cccccc2=O)cc1,-108.9,?,37.3,27.9,100.2*,82.0*,22.6
COC(=O)C1=CN(c2cc(C)cc(C)c2)C=C(C(=O)OC)C1c1cccc(F)c1,28.2,55.5*,7.0,-0.6,53.5*,37.4,106.1*
